Rows were chosen to be rich in hits. Some 1.5% of all compounds tested hit in one or more screens of this group.
ABCG2 block = blocks JC-1 efflux by human ABCG2 transporter; actives 0.1% (n = 190,000); AID 1325; inhibition, % at 6.6 µM; IgMXP3 cells, flow cytometry;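 active means inhibition above 80%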;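 further: 0% = DMSO and 100% = nicardipine control wells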
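Test system: ABCG2 IgMXP3 and barcoded ABCB1 CCRF-Adr cell mix; Schedule: cells with compound and JC-1, 10 min at 25 °C, rotating, no wash; Technique: flow cytometry of retained JC-1 fluorescence; Measure: % inhibition of efflux relative to nicardipine and DMSO; Controls: nicardipine high and DMSO low controls.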
ABCB1 block = human ABCB1 inhibition, ABCG2 as counter-screen. actives 0.067% (n = 190,000). inhibition, % at 6.6 µM. CCRF-Adr cells, JC-1 efflux, flow cytometry; in the data active means inhibition above about 40%;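 further: 0% = vehicle and 100% = reference inhibitor; higher value means more JC-1 retained so stronger ABCB1 efflux block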
PGE2 EP2 inh = inhibitors of human EP2 prostaglandin E2 receptor | inhibition, % at 25 µM | actives 0.52% (n = 260,000) | AID 1422 | P43116 | C6 glioma cells expressing human EP2, cAMP TR-FRET; cells stimulated with saturating PGE2;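 active means percent inhibition above 40 after rounding to a whole number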;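 further: rat C6 glioma host cells with rolipram phosphodiesterase inhibitor present; the protocol text gives 20 µM as final concentration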
Target sequence (P43116 whole entry, looked up): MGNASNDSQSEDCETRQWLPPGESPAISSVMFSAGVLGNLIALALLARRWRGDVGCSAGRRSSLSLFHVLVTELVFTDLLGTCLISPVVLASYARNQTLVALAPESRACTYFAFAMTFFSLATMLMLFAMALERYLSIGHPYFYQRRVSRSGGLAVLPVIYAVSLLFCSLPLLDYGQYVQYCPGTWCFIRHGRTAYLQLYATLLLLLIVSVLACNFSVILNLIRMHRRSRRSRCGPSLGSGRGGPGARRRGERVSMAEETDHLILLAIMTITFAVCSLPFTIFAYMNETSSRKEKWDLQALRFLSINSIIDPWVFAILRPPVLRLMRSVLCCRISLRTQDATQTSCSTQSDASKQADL
RBBP9 inh = human RBBP9 hydrolase inhibition. recombinant RBBP9, FP-Rh probe fluorescence polarization. inhibition, % at 7.94 µM. actives 0.2% (n = 220,000). AID 1515;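 active means inhibition above the campaign mean of all tested compounds plus 3 SD, cut at about 14% in these data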;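 further: plate controls were DMSO wells with RBBP9 for no effect and wells lacking RBBP9 protein for full effect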
Target sequence (O75884 whole entry, looked up): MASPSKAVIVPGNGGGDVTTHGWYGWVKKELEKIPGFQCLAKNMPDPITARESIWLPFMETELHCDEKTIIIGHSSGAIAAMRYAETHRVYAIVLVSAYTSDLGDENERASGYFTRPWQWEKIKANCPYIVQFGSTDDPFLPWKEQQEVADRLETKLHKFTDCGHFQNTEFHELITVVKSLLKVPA
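Controls: DMSO-treated enzyme wells and wells lacking RBBP9 | Material: RBBP9 protein | Technique: Fluorescence polarization | Replication: Single well per compound, no replicates | Buffer or medium: Tris-NaCl-Pluronic buffer, pH 8.0 | Timing: 30 min compound preincubation, 45 min probe labeling, 25 °C | Read-out basis: Percent inhibition from mP, scaled between DMSO and no-protein wells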
EP2 mod = modulates human prostaglandin E2 receptor EP2 signaling; induction, % at 25 µM; EP2-expressing cells, cAMP HTRF FRET, PGE2 co-stimulation; actives 0.83% (n = 260,000); AID 940;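 active means compounds whose cAMP rise, as percent of the full-agonist control response, exceeds 60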;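 further: rat C6 glioma line stably carrying human EP2 under a CMV promoter; the protocol text gives 20 µM as final concentration; 100% = response of wells given 1 µM PGE2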
* marks the source's active call; other numbers are inactive results; ! = a repeat was not active.

Results for CCCNS(=O)(=O)c1ccc(OCC(=O)N2CCCCC2)cc1 ?
PGE2 EP2 inh: 5.6; EP2 mod: -22.6

How did CCC(C)(C)NC(=O)C(c1cccc(C)c1)N(Cc1cccnc1)C(=O)c1csnn1 (configuration not stated) do in these assays?
PGE2 EP2 inh: 6.7; EP2 mod: 19.6

How did CC(C)(C)c1ccc(O)c(CN(Cc2cc(C(C)(C)C)ccc2O)C2CCCCC2)c1 do in these assays?
PGE2 EP2 inh: 64.4*; EP2 mod: -15.9

How did CC1=CC(=O)c2c(O)ccc(O)c2C1=O do in these assays?
ABCG2 block: 1.1; ABCB1 block: 7.7; PGE2 EP2 inh: 83.9*; RBBP9 inh: 15.8*; EP2 mod: -50.9

What do the screens show for `O=C(O)CC(Cc1ccccc1)c1ccc2c(c1)OCO2` (configuration not stated)?
ABCG2 block: 0.7; ABCB1 block: 0.3; RBBP9 inh: -7.0; EP2 mod: 14.0

How did C=C1C(=O)C=C2CN(C(=O)c3ccccc3)[C@@](Cc3ccc(F)cc3)(C(=O)OC)[C@@H]12 do in these assays?
ABCG2 block: 0.0; ABCB1 block: -0.9; PGE2 EP2 inh: 92.3*; RBBP9 inh: -7.3; EP2 mod: -43.9

Results for CCOC(=O)c1cc2sccc2n1Cc1ccccc1 ?
ABCG2 block: 1.0; ABCB1 block: 0.3; PGE2 EP2 inh: 6.3; RBBP9 inh: -9.3; EP2 mod: 62.5*

Results for COCCN1Cc2cccc(C(=O)Nc3cc(C)cc(C)c3)c2C1=O ?
ABCG2 block: 82.4*; ABCB1 block: 26.3; PGE2 EP2 inh: 13.3; RBBP9 inh: -7.5; EP2 mod: -16.6

How did Cc1cc2c(C)ccc(C)c2nc1SCC(=O)c1cccs1 do in these assays?
ABCG2 block: 2.9; ABCB1 block: -3.3; PGE2 EP2 inh: 4.0; RBBP9 inh: -4.3; EP2 mod: 62.6*

Results for COc1ccc(Cn2nc(-c3ccccc3)c(N3CCCCC3)cc2=O)cc1 ?
ABCG2 block: 2.0; ABCB1 block: 1.5; PGE2 EP2 inh: 3.9; RBBP9 inh: -8.9; EP2 mod: 56.0

How did CCOC(=O)c1sc2cc([N+](=O)[O-])cc(SCC(=O)OC)c2c1N do in these assays?
ABCG2 block: 40.1; ABCB1 block: 2.8; PGE2 EP2 inh: 0.7; RBBP9 inh: -5.2; EP2 mod: 26.6

What do the screens show for `CCCc1nc(-c2ccc(-c3ccc(C)cc3)nc2OCC)no1`?
PGE2 EP2 inh: 12.3; EP2 mod: 69.3*

Results for CC(=O)N1CCN(c2ccc(NC(=O)CC34CC5CC(CC(C5)C3)C4)cc2)CC1 ?
PGE2 EP2 inh: 11.6; EP2 mod: -176.2

Results for Cc1cc(Cl)ccc1N=c1ssnc1Cl ?
ABCG2 block: -3.1; ABCB1 block: -1.3; PGE2 EP2 inh: 76.5*; RBBP9 inh: -4.9; EP2 mod: -54.7

What do the screens show for `CCOC(=O)CC(=O)CSc1nc2c(C)ccc(C)c2cc1CC`?
PGE2 EP2 inh: 14.1; EP2 mod: 95.2*

What do the screens show for `Cc1nc(SCC(=O)Nc2ccccc2F)nc2c1CCCC2`?
PGE2 EP2 inh: 8.1; EP2 mod: 78.6*

Results for O[C@@H](c1cc([C@@]23C[C@H]4CC[C@@H]2C[C@H](C4)C3)nc2c(Cl)cc(Cl)cc12)[C@@H]1CCCCN1 ?
PGE2 EP2 inh: 76.5*; EP2 mod: 19.5

What do the screens show for `CCCn1cnc2sc(C(N)=O)c(C)c2c1=O`?
ABCG2 block: 0.6; ABCB1 block: 0.0; PGE2 EP2 inh: 8.5; RBBP9 inh: -4.3; EP2 mod: 2.4

What do the screens show for `CCCN1Cc2cccc(C(=O)Nc3ccc4c(c3)OCO4)c2C1=O`?
ABCG2 block: 41.4; ABCB1 block: 5.2; RBBP9 inh: -6.7; EP2 mod: 20.3

Results for CCc1ccc(NC(=O)CSc2nnc(-c3cccs3)n2C)cc1 ?
PGE2 EP2 inh: 9.1; EP2 mod: -49.4

How did CCc1cc2cc3c(cc2nc1SCC(=O)NCc1ccc(OC)cc1)OCCO3 do in these assays?
PGE2 EP2 inh: 16.7; EP2 mod: 38.4

How did CC1Cc2ccccc2N1C(=O)CSc1nnc(-c2cccc(F)c2)o1 (configuration not stated) do in these assays?
PGE2 EP2 inh: 13.5; EP2 mod: -13.8

How did COc1cccc(C(=O)Nc2ccccc2)c1 do in these assays?
ABCG2 block: 1.5; ABCB1 block: 0.1; PGE2 EP2 inh: 5.2; RBBP9 inh: -6.7; EP2 mod: 14.7

Results for CC(C)N1CCN(c2ccncc2S(=O)(=O)N2CCCCC2)CC1 ?
PGE2 EP2 inh: 41.4*; EP2 mod: 1.3

How did CNc1oc(-c2ccc(C)cc2)nc1P(=O)(c1ccccc1)c1ccccc1 do in these assays?
ABCG2 block: 5.2; ABCB1 block: 1.2; PGE2 EP2 inh: 7.6; RBBP9 inh: -8.1; EP2 mod: 60.5*

Results for N#CCSc1nnc(COc2cccc3ccccc23)n1-c1cccc(Cl)c1 ?
ABCG2 block: 1.5; ABCB1 block: 0.9; PGE2 EP2 inh: 2.7; RBBP9 inh: -6.3; EP2 mod: 71.5*!

What do the screens show for `CCn1c(COc2ccc(Cl)cc2)nnc1SCC(=O)N1CCCCC1C` (configuration not stated)?
PGE2 EP2 inh: 13.0; EP2 mod: -38.4

What do the screens show for `CN(C)CCCn1c2c3ccccc3ccc2c2oc(=O)c3ccccc3c21`?
PGE2 EP2 inh: 74.2*; EP2 mod: -5.0

How did O=C(CSc1ccc(Cl)cc1)Nc1ncccn1 do in these assays?
ABCG2 block: 1.2; ABCB1 block: 0.5; PGE2 EP2 inh: 5.6; RBBP9 inh: -4.1; EP2 mod: 0.4

How did COc1cccc(CC(=O)NCCCn2c(-c3cccnc3C)cc3cccnc32)c1 do in these assays?
PGE2 EP2 inh: 4.2; EP2 mod: -18.5

How did CN1C(=O)/C(=C2\SC(=S)N(CCCCCC(=O)O)C2=O)c2ccccc21 do in these assays?
PGE2 EP2 inh: 5.4; RBBP9 inh: -6.8; EP2 mod: 74.8*

What do the screens show for `O=C1C2=C(Nc3cc([N+](=O)[O-])ccc3N2)O[C@@H]1c1c[nH]c2ccc(COc3ccccc3)cc12`?
PGE2 EP2 inh: 59.9*; EP2 mod: 9.1

What do the screens show for `Cc1cc2cc3c(cc2nc1SCC(=O)Nc1cccc(F)c1)OCO3`?
PGE2 EP2 inh: 17.5; EP2 mod: 65.6*

How did CCOc1ccccc1-n1c(SCC(=O)Nc2ccccc2Cl)nnc1-c1ccco1 do in these assays?
PGE2 EP2 inh: 10.9; EP2 mod: 6.3

How did Cc1ccc(Oc2ccc(Cl)cc2NC(=O)c2cnccn2)cc1 do in these assays?
ABCG2 block: 2.4; ABCB1 block: 0.6; PGE2 EP2 inh: 7.4; RBBP9 inh: -7.6; EP2 mod: 53.7

Results for COc1ccc2[nH]c(=O)c(CN(Cc3ccco3)S(=O)(=O)c3c(C)cc(C)cc3C)cc2c1 ?
PGE2 EP2 inh: 9.2; EP2 mod: 44.6

Compound activity as filed in PubChem.
